# Laboratory results as given in ChEMBL document CHEMBL5365541, “Designing peptide amphiphiles as novel antibacterials and antibiotic adjuvants against gram-negative bacteria” (Bioorg Med Chem, 2023).
# Activity calls are given as the source filed them. The rule behind the calls is not given here.
# Experiments:
# [1] = Cytotoxicity against HEK293 cells assessed as cell viability up to 64 ug/ml incubated for 24 hrs by XTT assay relative to control; type: toxicity, cell-based; details: human, up to 64 µg/mL, read-out: Activity
# Summary of the method: (§1)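 HEK-293 cells, passages 3–8, seeded at 5×10^4 per well and preincubated 24 h at 37 °C, 5% CO2. Medium replaced with serially diluted PA, final 8–256 µg/mL, for 24 h, in triplicate. XTT reagent (0.5 mg/mL) added for 4 h at 37 °C, then absorbance read at 600 nm.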
# Staphylococcus aureus [2] = assay: Inhibition of biofilm formation in methicillin-resistant Staphylococcus aureus JE2 at MIC; type: functional, organism-based
# Cell membrane [3] = assay: Induction of inner membrane permeability in Escherichia coli K12 assessed as shift in bacterial zeta potential at 40 ug/ml measured after 1 hr; type: subcellular; details: dose 40.0 µg/ml
# Cell membrane [4] = assay: Induction of inner membrane permeability in Escherichia coli K12 at 8 to 16 ug/mL by propidium iodide staining based spectrofluorometry; type: subcellular; details: dose 8-16 µg/ml
# Summary of the method: (§2)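 E. coli K12 grown in MHB to mid-log, washed twice in PBS, and diluted to 10^6 CFU/mL in 5 mM HEPES + glucose. Cells preincubated with […] at least 15 min at 37 °C. Then treated with agent at 1/8, 1× or 2× MIC, or with PA–vancomycin 1:1. Fluorescence read at ex 535 / em 615 nm. Polymyxin B as positive control; untreated cells as negative control.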
# Acinetobacter baumannii [5] = assay: Synergistic antibacterial activity against Acinetobacter baumannii assessed as fractional inhibitory concentration index incubated for 20 to 24 hrs in presence of rifampicin by checkerboard broth microdilution assay; type: functional; details: time 20-24 hrs
# Summary of the method: (§3)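 Checkerboard broth microdilution. E. coli K12 or A. baumannii clinical isolate grown to mid-log (OD ~0.8) and diluted to ~10^5 CFU/mL in MHB. Two-fold dilutions of rifampicin or vancomycin run across the plate against two-fold PA dilutions down it. Incubated 20–24 h at 37 °C, OD read at 470 nm. FICi calculated from the combination MICs.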
# Escherichia coli [6] = assay: Antibacterial activity against Escherichia coli K12 incubated for 20 to 24 hrs by broth microdilution method; type: functional; details: time 20-24 hrs
# Summary of the method: (§4)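 Broth microdilution: colonies suspended directly to 1.5×10^8 CFU/mL (0.5 McFarland), then diluted in Mueller–Hinton broth to ~10^5 CFU/mL final. PA stock 1 mg/mL in water, pH 7, serially diluted in MHB. Plates incubated 20–24 h at 37 °C. MIC = lowest concentration inhibiting growth, read as OD600 with optional 1% TTC staining. Triplicate.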
# Staphylococcus aureus [7] = assay: Induction of morphological changes in methicillin-resistant Staphylococcus aureus JE2 assessed as membrane deformations with protruding bumps at 8 ug/ml incubated for 2 hrs by scanning electron microscopy; type: functional, organism-based; details: dose 8.0 µg/ml
# Escherichia coli [8] = assay: Ratio of MIC for Escherichia coli K12 at pH 5.5 to MIC for Escherichia coli K12 at pH 7.0
# Escherichia coli [9] = assay: Induction of morphological changes in Escherichia coli K12 assessed as membrane deformations with protruding holes at 8 ug/ml incubated for 2 hrs by scanning electron microscopy; type: functional, organism-based; details: dose 8.0 µg/ml
# Cell membrane [10] = assay: Induction of inner membrane permeability in Escherichia coli K12 at 4 ug/mL by propidium iodide staining based spectrofluorometry; type: subcellular; details: dose 4.0 µg/ml; summary of the method: as §2
# Staphylococcus aureus [11] = assay: Antibacterial activity against methicillin resistant Staphylococcus aureus JE2 measured over 21 days by broth microdilution method; type: functional, organism-based; details: time 21.0 day
# Escherichia coli [12] = assay: Induction of morphological changes in Escherichia coli K12 assessed as cytoplasmic leakage at 8 ug/ml incubated for 2 hrs by scanning electron microscopy; type: functional, organism-based; details: dose 8.0 µg/ml
# Acinetobacter baumannii [13] = assay: Antibacterial activity against Acinetobacter baumannii incubated for 20 to 24 hrs by broth microdilution method; type: functional; details: time 20-24 hrs; summary of the method: as §4
# HEK293 = assay: Cytotoxicity against HEK293 cells assessed as reduction in cell viability at 64 to 256 ug/ml incubated for 24 hrs by XTT assay; type: toxicity, cell-based; details: human, hek293, 24 h, dose 64-256 µg/ml; summary of the method: as §1
# Escherichia coli [14] = assay: Induction of morphological changes in Escherichia coli K12 assessed as membrane deformations with protruding bumps at 8 ug/ml incubated for 2 hrs by scanning electron microscopy; type: functional, organism-based; details: dose 8.0 µg/ml
# Cell membrane [15] = assay: Induction of inner membrane permeability in methicillin-resistant Staphylococcus aureus JE2 assessed as shift in bacterial zeta potential at 40 ug/ml measured after 1 hr; type: subcellular; details: dose 40.0 µg/ml
# Summary of the method: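 Mid-log MRSA JE2 from MHB (OD ~0.8) washed and resuspended in PBS at 5×10^7 CFU/mL, exposed to peptide at 10 × MIC for 1 h, then zeta potential measured at 25 °C; untreated cells as negative control, daptomycin and polymyxin B as reference drugs.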
# [16] = Retention time of the compound by RP-HPLC analysis; type: physicochemical
# Summary of the method: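 Reverse-phase HPLC, linear gradient 0–100% acetonitrile in water with 0.1% TFA over 20 min; retention time recorded.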
# Staphylococcus aureus [17] = assay: Induction of morphological changes in methicillin-resistant Staphylococcus aureus JE2 assessed as membrane deformations with protruding holes at 8 ug/ml incubated for 2 hrs by scanning electron microscopy; type: functional, organism-based; details: dose 8.0 µg/ml
# Staphylococcus aureus [18] = assay: Antibacterial activity against methicillin-resistant Staphylococcus aureus JE2 incubated for 20 to 24 hrs by broth microdilution method; type: functional; details: time 20-24 hrs
# Summary of the method: (§5)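 Broth microdilution in MHB: direct colony suspension at 0.5 McFarland diluted to ~10^5 CFU/mL final; peptide stock 1 mg/mL in water at pH 7, serially diluted. Incubated 20-24 h at 37 °C; MIC taken as the lowest concentration inhibiting growth (OD 600 nm, 1% TTC stain); triplicate; vancomycin and gentamicin as positive controls.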
# Staphylococcus aureus [19] = assay: Induction of morphological changes in Methicillin-resistant Staphylococcus aureus JE2 assessed as cytoplasmic leakage at 8 ug/ml incubated for 2 hrs by scanning electron microscopy; type: functional, organism-based; details: dose 8.0 µg/ml
# Staphylococcus aureus [20] = assay: Disruption of preformed biofilm in methicillin-resistant Staphylococcus aureus JE2 at MIC to 4 times MIC; type: functional, organism-based
# [21] = Self assembly property of the compound assessed as width of micelles at 1 mg/ml incubated overnight by transmission electron microscopy; type: physicochemical
# Summary of the method: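 Samples were dissolved at 2 mM in water, pH 7, and left at room temperature overnight. Applied to copper grids for 5 min, blotted, and negatively stained with NanoVan for 30 s. Imaged by TEM at 120 kV.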
# Staphylococcus aureus [22] = assay: Antibacterial activity against methicillin-resistant Staphylococcus aureus 13C incubated for 20 to 24 hrs by broth microdilution method; type: functional; details: time 20-24 hrs; summary of the method: as §5
# [23] = Toxicity in Galleria mellonella assessed as survival at 75 mg/kg measured after 4 days relative to control; type: organism-based; details: in vivo, time 4 day
# Summary of the method: (§6)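 Acute toxicity in G. mellonella larvae following OECD guidelines: cohorts of five larvae injected starting at 25 mg/kg, retested […] on new larvae if lethality was under 40%, continuing until a toxic dose was found; incubated at 37 °C with mortality recorded daily over 4 days.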
# Staphylococcus aureus [24] = assay: Antibacterial activity against Methicillin-resistant Staphylococcus aureus JE2 infected in Galleria mellonella assessed as survival at 75 mg/kg measured after 4 days relative to control; type: functional; details: JE2, 96 h, time 4 day
# Summary of the method: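 G. mellonella larvae injected with 10 µL MRSA JE2 at a pre-set infective dose (60-80% lethality within 48 h, not 100% within 24 h) into last left proleg; after 2 h, 10 µL peptide or antibiotic injected into last right proleg; larvae held at 37 °C, mortality recorded daily for 4 days; untreated infected and PBS-only larvae as controls.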
# Escherichia coli [25] = assay: Synergistic antibacterial activity against Escherichia coli K12 assessed as fractional inhibitory concentration index incubated for 20 to 24 hrs in presence of rifampicin by checkerboard broth microdilution assay; type: functional; details: time 20-24 hrs; summary of the method: as §3
# [26] = Self assembly property of the compound assessed as zeta potential at 250 ug/mL at pH 7 measured after 2 hrs; type: physicochemical; details: pH 7, 2 h, dose 250 µg/ml
# Summary of the method: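 Peptide self-assembled at 1 mg/mL, pH 7, annealed 2 h at 80 °C, and aged overnight. Diluted to 250 µg/mL in water; zeta potential measured at 25 °C.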
# [27] = Toxicity in Galleria mellonella assessed as survival at 125 to 150 mg/kg measured after 4 days relative to control; type: organism-based; details: in vivo, dose 125-150 mg/kg, time 4 day; summary of the method: as §6
# Acinetobacter baumannii [28] = assay: Synergistic antibacterial activity against Acinetobacter baumannii assessed as potentiation of rifampicin-induced antibacterial activity by measuring fold increase in rifampicin MIC incubated for 20 to 24 hrs by checkerboard broth microdilution assay relative to rifampicin alone; type: functional; details: time 20-24 hrs; summary of the method: as §3
# Staphylococcus aureus [29] = assay: Antibacterial activity against methicillin-resistant Staphylococcus aureus LAC incubated for 20 to 24 hrs by broth microdilution method; type: functional; details: time 20-24 hrs; summary of the method: as §5
# Staphylococcus aureus [30] = assay: Ratio of MIC for methicillin-resistant Staphylococcus aureus JE2 at pH 5.5 to MIC for methicillin-resistant Staphylococcus aureus JE2 at pH 7.0
smiles,measurement,setting,value
CCCCCCCCCCCCCCCCN[C@@H](CCCCN)C(=O)N[C@@H](CCCNC(=N)N)C(=O)N[C@@H](CCCCN)C(=O)N[C@@H](CCCNC(=N)N)C(=O)O,viability at 24 h,[1],100%
same,inhibition,Staphylococcus aureus [2],Active
same,Activity,Cell membrane [3],Active
same,Activity,Cell membrane [4],Active
same,fractional inhibitory concentration index (FICI),Acinetobacter baumannii [5],0.75
same,MIC,Escherichia coli [6],4 µg/mL
same,Activity,Staphylococcus aureus [7],Active
same,Ratio,Escherichia coli [8],> 1
same,Activity,Escherichia coli [9],Active
same,Activity,Cell membrane [10],inactive
same,Activity,Staphylococcus aureus [11],Active
same,Activity,Escherichia coli [12],Active
same,MIC,Acinetobacter baumannii [13],8 µg/mL
same,Activity,HEK293,Non-Toxic
same,Activity,Escherichia coli [14],Active
same,Activity,Cell membrane [15],Active
same,Retention_time,[16],13.8 min
same,Activity,Staphylococcus aureus [17],Active
same,MIC,Staphylococcus aureus [18],4 µg/mL
same,Activity,Staphylococcus aureus [19],Active
same,Activity,Staphylococcus aureus [20],inactive
same,Activity,[21],7 nm
same,MIC,Staphylococcus aureus [22],8 µg/mL
same,survival at 96 h,[23],100%
same,survival at 75 mg/kg,Staphylococcus aureus [24],60%
same,fractional inhibitory concentration index (FICI),Escherichia coli [25],0.62
same,Activity,[26],15 mV
same,survival at 96 h,[27],80%
same,fold change (FC),Acinetobacter baumannii [28],2
same,MIC,Staphylococcus aureus [29],8 µg/mL
same,Ratio,Staphylococcus aureus [30],> 1
